Data published in ChEMBL document CHEMBL1150246, “Synthesis and activity of tetrapeptidic HTLV-I protease inhibitors possessing different P3-cap moieties” (Bioorg Med Chem, 2008).
Starred links: 1 amine or outer side, 2 acyl side, 3 side chain; linkers in the order of their positions; H or OH if unused. Non-standard residues stand in square brackets, D forms with d. Residues, ends and D or L forms follow the SMILES beside them. X1 = O=C([C@@H](O)[C@H](Cc1ccccc1)N[*:1])[*:2]

Tests used:
[1] = biological target: T1, Protease (Human T-lymphotropic virus 1, UniProt Q82323); assay: Inhibition of HTLV1 protease1; set-up: species or system Human T-cell leukemia virus type I
T1 sequence (Q82323 whole entry): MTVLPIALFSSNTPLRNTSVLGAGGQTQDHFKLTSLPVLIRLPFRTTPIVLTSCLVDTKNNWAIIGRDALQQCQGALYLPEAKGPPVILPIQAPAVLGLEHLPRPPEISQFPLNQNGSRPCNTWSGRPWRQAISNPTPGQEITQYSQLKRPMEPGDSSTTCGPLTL
Outline: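 HTLV-I protease L40I mutant, which blocks autolysis and improves stability. Inhibition reported as IC50 with SEM in nM. Remaining assay steps follow an earlier published procedure.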

[2] = test system: Human immunodeficiency virus; assay: Inhibition of HIV protease at 50 nM

Row | Compound | IC50 [1] [nM] | inhibition [2] [%]
1 | CSCC[C@H](NC(=O)[C@@H](NC(=O)[C@@H]1CCCN1C(=O)[C@@H](O)[C@H](Cc1ccccc1)NC(=O)[C@@H](NC(=O)[C@H](CCC(N)=O)NC(=O)[C@@H]1CCCN1)C(C)C)C(C)C)C(=O)N[C@@H](Cc1cnc[nH]1)C(=O)O (H-PQV[X1]PVMH-OH) | 159 | –
2 | CC(C)CNC(=O)[C@H]1N(C(=O)[C@@H](O)[C@H](Cc2ccccc2)NC(=O)[C@@H](NC(=O)[C@@H](NC(=O)c2ccccc2)c2ccccc2)C(C)(C)C)CSC1(C)C | 79.2 | > 99
3 | CC(C)CCC(=O)N[C@H](C(=O)N[C@H](C(=O)N[C@@H](Cc1ccccc1)[C@H](O)C(=O)N1CSC(C)(C)[C@H]1C(=O)NCC(C)C)C(C)(C)C)c1ccccc1 | 96.5 | > 99
4 | CC(C)CNC(=O)[C@H]1N(C(=O)[C@@H](O)[C@H](Cc2ccccc2)NC(=O)[C@@H](NC(=O)[C@@H](NC(=O)C(C)(C)C)c2ccccc2)C(C)(C)C)CSC1(C)C | 82.8 | > 99
5 | CC(=O)N[C@H](C(=O)N[C@H](C(=O)N[C@@H](Cc1ccccc1)[C@H](O)C(=O)N1CSC(C)(C)[C@H]1C(=O)NCC(C)C)C(C)(C)C)c1ccccc1 | 107 | > 99
6 | CC(C)CNC(=O)[C@H]1N(C(=O)[C@@H](O)[C@H](Cc2ccccc2)NC(=O)[C@@H](NC(=O)[C@@H](NC(=O)C2CC2)c2ccccc2)C(C)(C)C)CSC1(C)C | 96.9 | > 99
7 | CCC(C)CC(=O)N[C@H](C(=O)N[C@H](C(=O)N[C@@H](Cc1ccccc1)[C@H](O)C(=O)N1CSC(C)(C)[C@H]1C(=O)NCC(C)C)C(C)(C)C)c1ccccc1 (stereo not given in full) | 88.2 | > 99
8 | CC(C)CNC(=O)[C@H]1N(C(=O)[C@@H](O)[C@H](Cc2ccccc2)NC(=O)[C@@H](NC(=O)[C@@H](NC(=O)CCc2ccccc2)c2ccccc2)C(C)(C)C)CSC1(C)C | 105 | > 99
9 | CCCCC(=O)N[C@H](C(=O)N[C@H](C(=O)N[C@@H](Cc1ccccc1)[C@H](O)C(=O)N1CSC(C)(C)[C@H]1C(=O)NCC(C)C)C(C)(C)C)c1ccccc1 | 92 | > 99
10 | CCCC(=O)N[C@H](C(=O)N[C@H](C(=O)N[C@@H](Cc1ccccc1)[C@H](O)C(=O)N1CSC(C)(C)[C@H]1C(=O)NCC(C)C)C(C)(C)C)c1ccccc1 | 104 | > 99
11 | CC(C)CNC(=O)[C@H]1N(C(=O)[C@@H](O)[C@H](Cc2ccccc2)NC(=O)[C@@H](NC(=O)[C@@H](NC(=O)C(C)C)c2ccccc2)C(C)(C)C)CSC1(C)C | 93.5 | > 99
12 | CC(C)CNC(=O)[C@H]1N(C(=O)[C@@H](O)[C@H](Cc2ccccc2)NC(=O)[C@@H](NC(=O)[C@@H](N)c2ccccc2)C(C)(C)C)CSC1(C)C | 332 | > 99
13 | CC(C)CNC(=O)[C@H]1N(C(=O)[C@@H](O)[C@H](Cc2ccccc2)NC(=O)[C@@H](NC(=O)[C@@H](NC(=O)CC(C)C)c2ccccc2)C(C)(C)C)CSC1(C)C | 102 | > 99
14 | CC(C)CNC(=O)[C@H]1N(C(=O)[C@@H](O)[C@H](Cc2ccccc2)NC(=O)[C@@H](NC(=O)[C@@H](NC(=O)CC(C)(C)C)c2ccccc2)C(C)(C)C)CSC1(C)C | 83.3 | > 99
15 | CCC(C)(C)C(=O)N[C@H](C(=O)N[C@H](C(=O)N[C@@H](Cc1ccccc1)[C@H](O)C(=O)N1CSC(C)(C)[C@H]1C(=O)NCC(C)C)C(C)(C)C)c1ccccc1 | 80.4 | > 99
16 | CCC(=O)N[C@H](C(=O)N[C@H](C(=O)N[C@@H](Cc1ccccc1)[C@H](O)C(=O)N1CSC(C)(C)[C@H]1C(=O)NCC(C)C)C(C)(C)C)c1ccccc1 | 105 | > 99
17 | CCCC(C)C(=O)N[C@H](C(=O)N[C@H](C(=O)N[C@@H](Cc1ccccc1)[C@H](O)C(=O)N1CSC(C)(C)[C@H]1C(=O)NCC(C)C)C(C)(C)C)c1ccccc1 (stereo not given in full) | 84.2 | > 99
18 | CC(C)CNC(=O)[C@H]1N(C(=O)[C@@H](O)[C@H](Cc2ccccc2)NC(=O)[C@@H](NC(=O)[C@@H](NC(=O)C2CCCCC2)c2ccccc2)C(C)(C)C)CSC1(C)C | 98.2 | > 99
